Results: ChEMBL document CHEMBL1121573, “2-(Aminomethyl)phenols, a new class of saluretic agents. 1. Effects of nuclear substitution” (J Med Chem, 1980)

How the values were obtained:
Canis familiaris [1] = assay: Oral diuretic activity was evaluated by measuring Cl- excretion in dog at 1 mg/kg after […] ( 0-6 hr ); type: ADME, organism-based, Canis lupus familiaris, Urine; parameters: dose 1 mg/kg, route intraperitoneal; settings: in vivo
Rattus norvegicus [2] = assay: Compound administered orally at a dose of 1 mg/kg was evaluated for salidiuretic activity measured as sodium ion excretion in Rat; settings: in vivo, po
Rattus norvegicus [3] = assay: Oral diuretic activity was evaluated by measuring Cl- excretion in Rat at 3 mg/kg after […] ( 0-5 hr ); type: ADME, organism-based, Urine; parameters: dose 3 mg/kg, route intraperitoneal; settings: in vivo
Rattus norvegicus [4] = species: Rattus norvegicus; assay: Time taken for the decrease in arterial pressure was measured; type: functional, Artery
Rattus norvegicus [5] = assay: Oral diuretic activity was evaluated by measuring Cl- excretion in Rat at 9 mg/kg […] ( 0-5 hr ); type: ADME, organism-based, Urine; parameters: dose 9 mg/kg; settings: in vivo
Procedure, shortened: (§1)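 Female Charles-River rats (150–170 g) were kept overnight on a sugar diet with water ad libitum. Test substance was dissolved in DMF and diluted with water containing Tween 80 to a final 4% DMF vehicle, then given po in 5.0 mL. Rats were housed three per metabolism cage, and 0–5 h urine was assayed for Na⁺, K⁺ and Cl⁻ alongside concurrent placebo groups. Values are mequiv × 100 per cage, geometric means of three cages per dose.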

Canis familiaris [6] = assay: Oral diuretic activity was evaluated by measuring Na+ excretion in dog at 1 mg/kg after ip administration ( 0-6 hr ); type: ADME, organism-based, Canis lupus familiaris, Urine; parameters: dose 1 mg/kg, route intraperitoneal; settings: in vivo
Procedure, shortened: (§2)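 Spontaneous urine was pooled with bladder urine collected by catheterization at 6 h. Volume was measured and Na+, K+ and Cl− were determined by standard methods. Values are geometric means.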

Rattus norvegicus [7] = assay: Oral diuretic activity was evaluated by measuring Cl- excretion in Rat at 27 mg/kg after po administration ( 0-5 hr ); settings: in vivo
Canis familiaris [8] = assay: Oral diuretic activity was evaluated by measuring K+ excretion in dog at 5 mg/kg after ip administration ( 0-6 hr ); type: ADME, organism-based, Canis lupus familiaris, Urine; parameters: dose 5 mg/kg, route intraperitoneal; settings: in vivo; procedure, shortened: as §2
Canis familiaris [9] = assay: Oral diuretic activity was evaluated by measuring Na+ excretion in dog at 5 mg/kg after ip administration ( 0-6 hr ); type: ADME, organism-based, Canis lupus familiaris, Urine; parameters: dose 5 mg/kg, route intraperitoneal; settings: in vivo
Procedure, shortened: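 Urine collected over 0–6 h: spontaneous voids were pooled with bladder urine taken by catheterization at 6 h. Urine volume was measured, and aliquots were analysed for Na+, K+ and Cl− by standard methods. Electrolyte excretion is reported as geometric means.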

Rattus norvegicus [10] = assay: Oral diuretic activity was evaluated by measuring Na+ excretion in Rat at 9 mg/kg […] ( 0-5 hr ); type: ADME, organism-based, Urine; parameters: dose 9 mg/kg; settings: in vivo, ip
Procedure, shortened: (§3)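 Female Charles-River rats (150–170 g) were kept overnight on a sugar diet with water ad libitum. Compound was dissolved in DMF, then diluted with water containing Tween 80 (3 drops/100 mL) to a final 4% DMF, and given po in 5.0 mL. Rats were housed three per metabolism cage. Urine from 0–5 h was analysed for Na+, K+ and Cl−, with concurrent placebo controls. Values are mequiv × 100 per cage, geometric mean of three cages per dose.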

Canis familiaris [11] = assay: Oral diuretic activity was evaluated by measuring Cl- excretion in dog at 5 mg/kg after […] ( 0-6 hr ); type: ADME, organism-based, Canis lupus familiaris, Urine; parameters: dose 5 mg/kg, route intraperitoneal; settings: in vivo
Rattus norvegicus [12] = assay: Oral diuretic activity was evaluated by measuring K+ excretion in Rat at 27 mg/kg after po administration ( 0-5 hr ); settings: in vivo
Rattus norvegicus [13] = assay: Oral diuretic activity was evaluated by measuring Na+ excretion in Rat at 81 mg/kg […] ( 0-5 hr ); type: ADME, organism-based, Urine; parameters: dose 81 mg/kg; procedure, shortened: as §3
Rattus norvegicus [14] = assay: Evaluated for salidiuretic activity measured as sodium ion excretion in Rat, administered orally at a dose of 50 mg/kg; type: functional, Urine; parameters: unit not given beside the values; settings: route oral
Procedure, shortened: (§4)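 Female Charles-River rats (150–170 g), overnight on sugar diet with water ad libitum. Compound dissolved in DMF, diluted with water containing Tween 80 (final 4% DMF), given po in 5.0 mL; concurrent vehicle placebo. Three rats per metabolism cage; 0–5 h urine analysed for Na+, K+, Cl-. Values: mequiv × 100 per cage, geometric means of three cages per dose; scored 0–6 by Na+.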

Canis familiaris [15] = assay: Oral diuretic activity was evaluated by measuring K+ excretion in dog at 1 mg/kg after […] ( 0-6 hr ); type: ADME, organism-based, Canis lupus familiaris, Urine; parameters: dose 1 mg/kg; settings: in vivo; procedure, shortened: as §2
Rattus norvegicus [16] = assay: Oral diuretic activity was evaluated by measuring K+ excretion in Rat at 81 mg/kg after […] ( 0-5 hr ); type: ADME, organism-based, Urine; parameters: dose 81 mg/kg; settings: in vivo; procedure, shortened: as §1
Rattus norvegicus [17] = assay: Maximum fall in mean arterial blood pressure was measured in SH rats when compound was administered at 30 mg/kg perorally; type: functional; settings: route oral
Rattus norvegicus [18] = assay: Oral diuretic activity was evaluated by measuring K+ excretion in Rat at 3 mg/kg […] ( 0-5 hr ); type: ADME, organism-based, Urine; parameters: dose 3 mg/kg; procedure, shortened: as §1
Rattus norvegicus [19] = assay: Oral diuretic activity was evaluated by measuring Cl- excretion in Rat at 81 mg/kg after po administration ( 0-5 hr ); settings: in vivo
[20] = Compound administered orally at a dose of 5 mg/kg was evaluated for salidiuretic activity measured as sodium ion excretion in Rat; type: organism-based; parameters: dose 5 mg/kg; settings: Urine; procedure, shortened: as §4
Rattus norvegicus [21] = assay: Oral diuretic activity was evaluated by measuring Na+ excretion in Rat at 3 mg/kg […] ( 0-5 hr ); type: ADME, organism-based, Urine; parameters: dose 3 mg/kg; settings: in vivo, ip; procedure, shortened: as §3
Rattus norvegicus [22] = assay: Oral diuretic activity was evaluated by measuring Na+ excretion in Rat at 27 mg/kg after […] ( 0-5 hr ); type: ADME, organism-based, Urine; parameters: dose 27 mg/kg; procedure, shortened: as §3
Canis familiaris [23] = assay: Compound administered intravenously at a dose of 5 mg/kg was evaluated for salidiuretic activity measured as sodium ion excretion in Dog; type: ADME, organism-based, Canis lupus familiaris, Urine; parameters: dose 5 mg/kg, route intravenous; settings: in vivo, iv
Procedure, shortened: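 Conditioned female mongrel dogs, postabsorptive, water-loaded (500 mL po) 1 h before sodium pentobarbital anesthesia (30 mg/kg iv). Bladder catheter; creatinine 4 g sc; phosphate–mannitol buffer pH 7.4 infused (3.0 mL/min) throughout. […] Urine Na+ measured; response scored 0–6.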

[24] = Evaluated for salidiuretic activity measured as sodium ion excretion in Rat, administered orally at a dose of 16.5 mg/kg; type: organism-based; parameters: dose 16.5 mg/kg; settings: Urine; procedure, shortened: as §4
Rattus norvegicus [25] = assay: Oral diuretic activity was evaluated by measuring K+ excretion in Rat at 9 mg/kg […] ( 0-5 hr ); type: ADME, organism-based, Urine; parameters: dose 9 mg/kg; procedure, shortened: as §1

COc1c(Cl)c(O)c(CN)c(OC)c1Cl.Cl
Diuretic activity (Canis familiaris [1]): 24.67 | Diuretic activity (Rattus norvegicus [2]): 0.7 | Diuretic activity (Rattus norvegicus [3]): 1.25 | Duration (Rattus norvegicus [4]): 12 h | Diuretic activity (Rattus norvegicus [5]): 2.36 | Diuretic activity (Canis familiaris [6]): 17.78 | Diuretic activity (Rattus norvegicus [7]): 2.51 | Diuretic activity (Canis familiaris [8]): 8 | Diuretic activity (Canis familiaris [9]): 42.5 | Diuretic activity (Rattus norvegicus [10]): 1.58 | Diuretic activity (Canis familiaris [11]): 54.5 | Diuretic activity (Rattus norvegicus [12]): 0.42 | Diuretic activity (Rattus norvegicus [13]): 2.17 | Diuretic activity (Rattus norvegicus [14]): 3.6 | Diuretic activity (Canis familiaris [15]): 4.78 | Diuretic activity (Rattus norvegicus [16]): 0.39 | MAP (Rattus norvegicus [17]): 19 mmHg | Diuretic activity (Rattus norvegicus [18]): 0.26 | Diuretic activity (Rattus norvegicus [19]): 3.26 | Diuretic activity [20]: 2.6 | Diuretic activity (Rattus norvegicus [21]): 0.86 | Diuretic activity (Rattus norvegicus [22]): 1.61 | Diuretic activity (Canis familiaris [23]): > 900 | Diuretic activity [24]: 3.3 | Diuretic activity (Rattus norvegicus [25]): 0.42
